Assay results gathered from unrelated publications.

SMILES	tested on	test	system	setting	endpoint	result
CC(C)CCC(=O)N[C@H]1[C@H]([C@H](O)[C@H](O)CO)OC(C(=O)O)=C[C@@H]1O		shake flask	aqueous buffer	2 h, pH 7.4	logD	-0.88
N#C[C@@]1(n2ccc(N)nc2=O)O[C@H](CO)[C@@H](O)[C@H]1O	Calu-3	cell growth or viability			CC50	> 100 µM
CC(C)CC(=O)OC[C@H]1O[C@@](C#N)(c2ccc3c(N)ncnn23)[C@H](O)[C@@H]1O	HEp-2	cell growth or viability, CCK-8		5 days	CC50	> 100 µM
Cc1[nH]c(C)c(S(=O)(=O)Nc2ccc(S(=O)(=O)F)c(Cl)c2)c1C(=O)N1CCC(F)(F)C1		metabolic stability	human, liver microsomes		microsomal CLint	31.7 µL/min/mg
CC(C)(C)[C@H](NC(=O)C(F)(F)F)C(=O)N1C[C@H]2[C@@H]([C@H]1C(=O)N[C@H](C#N)C[C@@H]1CCNC1=O)C2(C)C	Calu-3	cell growth or viability			CC50	> 100 µM
COc1ccc(NC(=O)N2CCCCN3[C@H](CN(C)C)[C@H](c4ccc(C#Cc5ccccc5)cc4)[C@@H]3C2)cc1	THP-1	cell growth or viability, ATP luminescence		72 h	CC50	2.87 µM
O=C1NC2(CCC2)C(=O)N1c1ccc(F)c(C(F)(F)F)c1		metabolic stability	human, liver microsomes		microsomal CLint	11 µL/min/mg
CC/C(=C(\c1ccccc1)c1ccc(OCCN(C)C)cc1)c1ccccc1	MCF7	cell growth or viability, resazurin		72 h	IC50	18.2 µM
Cc1[nH]c(C)c(S(=O)(=O)Nc2ccc(S(F)(F)(F)(F)F)c(Cl)c2)c1C(=O)N1CCC(F)(F)C1		metabolic stability	rat, liver microsomes		microsomal CLint	20.5 µL/min/mg
CC1(CC(F)(F)F)NC(=O)N(c2ccc(F)c(C(F)(F)F)c2)C1=O (centres unmarked)		metabolic stability	human, liver microsomes		microsomal CLint	< 7 µL/min/mg
CC(C)Cc1cn([C@H]2[C@H]([C@H](O)[C@H](O)CO)OC(C(=O)O)=C[C@@H]2O)nn1		shake flask	aqueous buffer	2 h, pH 7.4	logD	-0.54
